# Data from ChEMBL document CHEMBL2062384, “Alkyne derivatives of isocoumarins as clickable activity-based probes for serine proteases” (Bioorg Med Chem, 2012).
# Active and inactive are the calls of the source. The calls are words filed in the database; no cut-off is given here.
# Key:
# [1] = molecular target: Trypsin (Homo sapiens) (UniProt P07477+P07478+P35030); experiment: Binding affinity to trypsin assessed as protein labeling at 2 uM after 15 mins by fluorescent scanning method; format: protein assay
# Method in brief: (§1)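 100 ng purified protease per lane; cathepsin G in 50 mM HEPES pH 7.4 with 100 mM NaCl, others in 50 mM phosphate pH 7.4. Optional 30 min pre-block (chymotrypsin 100 µM Ala-Ala-Phe-phosphonate, cathepsin G 1 mM PMSF, urokinase 100 µM DFP, elastase/trypsin 1 mM dichloroisocoumarin). Probe 2 µM, 15 min at room temperature. Then 30 min room-temperature click (25 µM TAMRA-PEG-N3, 50 µM THPTA, 1 mM CuSO4, 500 µM ascorbate), SDS-PAGE, scan ex 532/em 580 nm.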
# [2] = species: Sus scrofa; experiment: Binding affinity to porcine pancreatic elastase assessed as protein labeling at 2 uM after 15 mins pretreated with 1 mM 3,4-dichloroisocoumarin for 30 mins before compound addition by fluorescent scanning method; method in brief: as §1
# [3] = species: Bos taurus; experiment: Binding affinity to bovine chymotrypsin assessed as protein labeling at 2 uM measured after 15 mins by fluorescent scanning method; method in brief: as §1
# [4] = species: Sus scrofa; experiment: Binding affinity to porcine pancreatic elastase assessed as protein labeling at 2 uM after 15 mins by fluorescent scanning method; method in brief: as §1
# [5] = molecular target: Urokinase-type plasminogen activator (Homo sapiens) (UniProt P00749); experiment: Binding affinity to urokinase-type plasminogen activator assessed as protein labeling at 2 uM after 15 mins by fluorescent scanning method; method in brief: as §1
# [6] = molecular target: Urokinase-type plasminogen activator (Homo sapiens) (UniProt P00749); experiment: (§2) Binding affinity to urokinase-type plasminogen activator assessed as protein labeling at 2 uM after 15 mins pretreated with 100 uM DFP for 30 mins before compound addition by fluorescent scanning method; method in brief: as §1
# [7] = species: Bos taurus; experiment: Binding affinity to bovine chymotrypsin assessed as protein labeling at 2 uM measured after 15 mins pretreated with 100 uM Ala-Ala-Phe-diphenyl phosphonate for 30 mins before compound addition by fluorescent scanning method; method in brief: as §1
# [8] = test system: lymphoma; experiment: Binding affinity to porcine pancreatic elastase assessed as protein labeling at 2 uM after 15 mins in presence of mouse EL4 lymphoma cell lysate for protease spiking by fluorescent scanning method relative to total protein content; format: cell-free; settings: Sus scrofa
# Method in brief: (§3)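 Protease spiked into EL4 mouse lymphoma lysate (RIPA, 30 min on ice, cleared by centrifugation; 1 mg/mL protein in 50 mM phosphate pH 7.4), optionally pre-blocked (urokinase 100 µM DFP). Labeled with 2 µM probe 15 min on ice. Click on ice 30 min with TAMRA-PEG-N3, THPTA, CuSO4, ascorbate; 12% or 15% SDS-PAGE, fluorescence scan ex 532/em 580 nm.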
# [9] = molecular target: T1, Cathepsin G (Homo sapiens) (UniProt P08311); experiment: Binding affinity to human cathepsin G assessed as protein labeling at 2 uM after 15 mins by fluorescent scanning method; method in brief: as §1
# T1 sequence (whole entry): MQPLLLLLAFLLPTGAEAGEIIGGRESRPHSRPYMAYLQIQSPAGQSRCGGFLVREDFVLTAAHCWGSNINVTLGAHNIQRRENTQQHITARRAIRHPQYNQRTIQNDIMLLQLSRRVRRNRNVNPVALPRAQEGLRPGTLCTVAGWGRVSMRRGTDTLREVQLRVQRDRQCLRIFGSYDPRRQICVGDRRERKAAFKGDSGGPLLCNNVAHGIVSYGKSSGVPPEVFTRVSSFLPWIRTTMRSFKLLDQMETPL
# [10] = species: Rattus norvegicus; experiment: Binding affinity to 50 kDa Serine protease band in rat liver proteome assessed as protein labeling at 1 uM after 30 mins pre-treated with serin eprotease inhibitor PMSF for 30 mins before compound addition by fluorescent scanning method; settings: 0.5 uM, in the assay text read “at 0.5 uM” for “at 1 uM”
# Method in brief: (§4)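 Rat liver homogenate (70 µm strainer, 0.5% NP-40 substitute in PBS, 1 h on ice, 15,000 rpm spin), diluted to 1 mg/mL protein in 50 mM phosphate, pH 7.4; pretreated 30 min on ice with DMSO, TPCK (100 µM) or PMSF (1 mM), then IC probe. Cu(I) click with TAMRA-PEG-N3/THPTA/CuSO4/ascorbate, SDS-PAGE, fluorescence scan (ex 532/em 580 nm).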
# [11] = molecular target: T1, Cathepsin G (Homo sapiens); experiment: Binding affinity to human cathepsin G assessed as protein labeling at 2 uM after 15 mins in presence of mouse EL4 lymphoma cell lysate for protease spiking by fluorescent scanning method relative to total protein content; format: cell-free; method in brief: as §3
# [12] = species: Rattus norvegicus; experiment: Binding affinity to 50 kDa Serine protease band in rat liver proteome assessed as protein labeling at 1 uM after 30 mins by fluorescent scanning method; settings: 0.5 uM, in the assay text read “at 0.5 uM” for “at 1 uM”; method in brief: as §4
# [13] = species: Rattus norvegicus; experiment: Binding affinity to 50 kDa Serine protease band in rat liver proteome assessed as protein labeling at 1 uM after 30 mins pre-treated with 100 uM TPCK for 30 mins before compound addition by fluorescent scanning method; settings: 0.5 uM, in the assay text read “at 0.5 uM” for “at 1 uM”; method in brief: as §4
# [14] = species: Rattus norvegicus; experiment: Binding affinity to 25 kDa Chymotrypsin in rat liver proteome assessed as protein labeling at 1 uM after 30 mins by fluorescent scanning method; method in brief: as §4
# [15] = species: Rattus norvegicus; experiment: Binding affinity to 25 kDa Chymotrypsin in rat liver proteome assessed as protein labeling at 1 uM after 30 mins pre-treated with 100 uM TPCK for 30 mins before compound addition by fluorescent scanning method; method in brief: as §4
# [16] = species: Rattus norvegicus; experiment: Binding affinity to 26 kDa Chymotrypsin in rat liver proteome assessed as protein labeling at 1 uM after 30 mins pre-treated with 100 uM TPCK for 30 mins before compound addition by fluorescent scanning method; method in brief: as §4
# [17] = species: Rattus norvegicus; experiment: Binding affinity to 26 kDa Chymotrypsin in rat liver proteome assessed as protein labeling at 1 uM after 30 mins by fluorescent scanning method; method in brief: as §4
# [18] = molecular target: Urokinase-type plasminogen activator (Homo sapiens) (UniProt P00749); experiment: as §2, with “addition in presence of mouse EL4 lymphoma cell lysate for protease spiking” for “addition”, “method relative to total protein content” for “method”; format: cell-free; method in brief: as §3
# [19] = molecular target: Urokinase-type plasminogen activator (Homo sapiens) (UniProt P00749); experiment: Binding affinity to urokinase-type plasminogen activator assessed as protein labeling at 2 uM after 15 mins in presence of mouse EL4 lymphoma cell lysate for protease spiking by fluorescent scanning method relative to total protein content; format: cell-free; method in brief: as §3
SMILES,Activity [1],Activity [2],Activity [3],Activity [4],Activity [5],Activity [6],Activity [7],Activity [9],further results
C#CCCOc1oc(=O)c2cc([N+](=O)[O-])ccc2c1Cl,Active,Active,Active,Active,Active,inactive,inactive,–,–
C#CCCC(=O)Nc1ccc2c(Cl)c(OC)oc(=O)c2c1,–,inactive,Active,Active,–,–,inactive,Active,Activity [8]: 0.007%
C#CCCOc1oc(=O)c2cc(N)ccc2c1Cl,Active,Active,Active,Active,Active,inactive,inactive,Active,Activity [10]: inactive; Activity [11]: 0.03%; Activity [12]: Active; Activity [13]: Active
C#CCCOc1oc(=O)c2cc(NC(=O)c3ccccc3)ccc2c1Cl,–,–,Active,–,–,–,inactive,Active,Activity [14]: Active; Activity [15]: inactive
C#CCCC(=O)Nc1ccc2c(Cl)c(OCCSC(=N)N)oc(=O)c2c1,Active,–,Active,–,Active,–,inactive,–,–
C#CCCC(=O)Nc1ccc2c(Cl)c(OCCc3ccccc3)oc(=O)c2c1,–,–,Active,–,–,–,inactive,–,–
C#CCCOc1oc(=O)c2ccccc2c1Cl,Active,–,Active,Active,Active,inactive,inactive,Active,Activity [16]: inactive; Activity [17]: Active
C#CCCOc1oc(=O)c2cc(NC(=O)CN)ccc2c1Cl,Active,–,Active,–,Active,–,inactive,–,–
C#CCCC(=O)Nc1ccc2c(Cl)c(OCCBr)oc(=O)c2c1,–,inactive,Active,Active,–,–,inactive,Active,–
C#CCCOc1oc(=O)c2cc(NC(=O)CNC(=N)N)ccc2c1Cl,Active,inactive,Active,Active,Active,–,inactive,–,Activity [18]: Active; Activity [19]: 0.03%
